# From ChEMBL document CHEMBL2439973, “Discovery of VU0409106: A negative allosteric modulator of mGlu5 with activity in a mouse model of anxiety” (Bioorg Med Chem Lett, 2013)
# Calls of active or inactive are those of the source. No cut-off for these calls is given here.
# How the values were obtained:
# [1] = biological target: Metabotropic glutamate receptor 1 (Rattus norvegicus) (UniProt P23385); assay: Allosteric modulation of rat mGlu1 receptor expressed in HEK293 cells assessed as effect on glutamate-induced calcium mobilization at 10 uM; format: functional, cell-based
# [2] = biological target: Alpha-1B adrenergic receptor (Rattus norvegicus) (UniProt P15823); assay: Displacement of [3H]-Prazosin from adrenergic alpha1B receptor in rat liver at 10 uM relative to control
# [3] = biological target: Muscarinic acetylcholine receptor M3 (Homo sapiens) (UniProt P20309); assay: Displacement of [3H]-N-Methylscopolamine from human recombinant muscarinic M3 receptor expressed in CHO-K1 cells at 10 uM relative to control; format: cell-based
# Procedure, shortened: (§1)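 Tested once at 10 μM in a commercial radioligand binding panel of 68 GPCRs, ion channels, kinases and transporters. Activity is given as displacement of each radioligand relative to control.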
# Rattus norvegicus [4] = organism: Rattus norvegicus; assay: Displacement of [125I]-Triiodothyronine from thyroid hormone receptor in rat liver at 10 uM relative to control; procedure, shortened: as §1
# Rattus norvegicus [5] = organism: Rattus norvegicus; assay: Displacement of [3H]-GABA from GABA transporter in rat cerebral cortex at 10 uM relative to control; format: tissue-based; procedure, shortened: as §1
# [6] = biological target: Endothelin receptor type B (Homo sapiens) (UniProt P24530); assay: Displacement of [125I]-Endothelin-1 from human recombinant ETB receptor expressed in CHO-K1 cells at 10 uM relative to control; format: cell-based; procedure, shortened: as §1
# [7] = biological target: Glucocorticoid receptor (Homo sapiens) (UniProt P04150); assay: Displacement of [3H]-Dexamethasone from human recombinant glucocorticoid receptor at 10 uM relative to control; procedure, shortened: as §1
# [8] = biological target: Metabotropic glutamate receptor 3 (Rattus norvegicus) (UniProt P31422); assay: Allosteric modulation of rat mGlu3 receptor expressed in HEK293 cells coexpressing G protein-activated inward rectifier potassium channel assessed as effect on glutamate-induced thallium flux at 10 uM; format: cell-based
# [9] = biological target: Sodium-dependent noradrenaline transporter (Homo sapiens) (UniProt P23975); assay: Displacement of [125I]-RTI-55 from human recombinant NET expressed in MDCK cells at 10 uM relative to control; format: cell-based; procedure, shortened: as §1
# CHO-K1 = assay: Displacement of [125I]-2-Iodomelatonin from human recombinant MT1 receptor expressed in CHO-K1 cells at 10 uM relative to control; format: cell-based; procedure, shortened: as §1
# [10] = biological target: Adenosine receptor A1 (Homo sapiens) (UniProt P30542); assay: Displacement of [3H]-DPCPX from human recombinant adenosine A1 receptor expressed in CHO cells at 10 uM relative to control; format: cell-based; procedure, shortened: as §1
# Plasma = assay: Cmax in CD-1 mouse plasma at 10 mg/kg, ip by LC-MS/MS analysis; format: ADME, organism-based; set-up: dose 10 mg/kg, route intraperitoneal; conditions: in vivo
# [11] = Ratio of drug level in brain to plasma in CD-1 mouse at 10 mg/kg, ip by LC-MS/MS analysis; format: ADME, organism-based; set-up: dose 10 mg/kg, route intraperitoneal; conditions: brain and plasma, read-out: BPR
# Rattus norvegicus [12] = organism: Rattus norvegicus; assay: Displacement of [3H]-Rolipram from rolipram binding site in rat brain at 10 uM relative to control; format: tissue-based
# [13] = biological target: Kappa-type opioid receptor (Homo sapiens) (UniProt P41145); assay: Displacement of [3H]-Diprenorphine from human recombinant kappa receptor expressed in HEK293 cells at 10 uM relative to control; format: cell-based; procedure, shortened: as §1
# [14] = biological target: Muscarinic acetylcholine receptor M2 (Homo sapiens) (UniProt P08172); assay: Displacement of [3H]-N-Methylscopolamine from human recombinant muscarinic M2 receptor expressed in CHO-K1 cells at 10 uM relative to control; format: cell-based; procedure, shortened: as §1
# [15] = biological target: Adenosine receptor A3 (Homo sapiens) (UniProt P0DMS8); assay: Displacement of [125I]-AB-MECA from human recombinant adenosine A3 receptor expressed in CHO-K1 cells at 10 uM relative to control; format: cell-based; procedure, shortened: as §1
# [16] = biological target: Estrogen receptor (Homo sapiens) (UniProt P03372); assay: Displacement of [3H]-Estradiol from human recombinant ERalpha receptor expressed in insect Sf9 cells at 10 uM relative to control; procedure, shortened: as §1
# Sequence of Glucocorticoid receptor (Homo sapiens) (P04150 whole entry): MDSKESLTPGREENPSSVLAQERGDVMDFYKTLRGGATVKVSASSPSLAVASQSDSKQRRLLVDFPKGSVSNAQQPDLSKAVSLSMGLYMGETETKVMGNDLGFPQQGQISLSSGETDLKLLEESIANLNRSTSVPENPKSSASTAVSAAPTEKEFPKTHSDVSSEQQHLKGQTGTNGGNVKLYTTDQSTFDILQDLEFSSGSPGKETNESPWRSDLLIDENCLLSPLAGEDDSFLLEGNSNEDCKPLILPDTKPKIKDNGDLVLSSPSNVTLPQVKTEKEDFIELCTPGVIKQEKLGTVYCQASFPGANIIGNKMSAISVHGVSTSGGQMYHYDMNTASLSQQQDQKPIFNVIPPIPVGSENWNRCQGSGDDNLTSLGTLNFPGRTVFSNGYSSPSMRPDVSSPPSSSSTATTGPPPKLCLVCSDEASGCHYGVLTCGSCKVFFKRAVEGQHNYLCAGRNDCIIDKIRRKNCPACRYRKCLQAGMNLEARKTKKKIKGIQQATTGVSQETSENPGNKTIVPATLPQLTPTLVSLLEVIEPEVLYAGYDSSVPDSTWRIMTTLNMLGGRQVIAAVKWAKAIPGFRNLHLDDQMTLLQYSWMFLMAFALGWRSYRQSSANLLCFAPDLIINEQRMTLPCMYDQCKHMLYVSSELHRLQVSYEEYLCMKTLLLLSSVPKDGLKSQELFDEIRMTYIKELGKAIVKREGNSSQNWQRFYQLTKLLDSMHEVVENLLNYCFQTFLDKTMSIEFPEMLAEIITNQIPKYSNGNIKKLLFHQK
# Sequence of Adenosine receptor A3 (Homo sapiens) (P0DMS8 whole entry): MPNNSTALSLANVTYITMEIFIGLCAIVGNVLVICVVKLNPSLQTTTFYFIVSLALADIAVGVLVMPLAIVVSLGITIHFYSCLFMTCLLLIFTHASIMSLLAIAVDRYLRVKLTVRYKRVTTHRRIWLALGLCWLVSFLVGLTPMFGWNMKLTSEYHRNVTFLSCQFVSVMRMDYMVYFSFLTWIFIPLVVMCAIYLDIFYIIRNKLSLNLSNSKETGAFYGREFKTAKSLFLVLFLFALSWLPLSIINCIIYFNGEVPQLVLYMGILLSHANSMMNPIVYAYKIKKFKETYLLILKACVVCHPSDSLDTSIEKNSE
# Sequence of Sodium-dependent noradrenaline transporter (Homo sapiens) (P23975 whole entry): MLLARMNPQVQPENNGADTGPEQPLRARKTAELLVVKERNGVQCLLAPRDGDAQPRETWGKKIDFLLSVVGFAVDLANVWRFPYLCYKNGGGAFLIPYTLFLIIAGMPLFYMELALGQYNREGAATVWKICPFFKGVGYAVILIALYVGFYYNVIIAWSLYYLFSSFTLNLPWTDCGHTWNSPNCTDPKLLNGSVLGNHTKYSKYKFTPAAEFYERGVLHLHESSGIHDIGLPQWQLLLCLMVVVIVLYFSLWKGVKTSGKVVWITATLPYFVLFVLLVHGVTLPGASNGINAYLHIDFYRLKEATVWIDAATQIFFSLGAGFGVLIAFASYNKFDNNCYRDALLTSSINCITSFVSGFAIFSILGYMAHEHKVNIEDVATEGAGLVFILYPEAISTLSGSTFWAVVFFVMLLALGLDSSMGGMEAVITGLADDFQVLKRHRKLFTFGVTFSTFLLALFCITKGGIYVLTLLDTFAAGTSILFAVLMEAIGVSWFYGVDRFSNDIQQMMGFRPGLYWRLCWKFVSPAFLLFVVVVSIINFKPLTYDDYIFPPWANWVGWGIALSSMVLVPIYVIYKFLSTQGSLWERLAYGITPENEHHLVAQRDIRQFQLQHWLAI
# Sequence of Adenosine receptor A1 (Homo sapiens) (P30542 whole entry): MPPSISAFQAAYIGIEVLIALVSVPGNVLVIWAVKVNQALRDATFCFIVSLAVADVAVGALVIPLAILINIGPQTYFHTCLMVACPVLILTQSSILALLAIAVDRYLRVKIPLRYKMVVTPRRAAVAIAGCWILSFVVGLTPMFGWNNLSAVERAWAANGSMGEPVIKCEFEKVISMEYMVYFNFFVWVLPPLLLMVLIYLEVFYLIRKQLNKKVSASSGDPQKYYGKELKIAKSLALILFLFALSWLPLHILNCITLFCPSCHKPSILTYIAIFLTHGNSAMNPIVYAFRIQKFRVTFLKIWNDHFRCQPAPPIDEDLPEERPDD
# Sequence of Alpha-1B adrenergic receptor (Rattus norvegicus) (P15823 whole entry): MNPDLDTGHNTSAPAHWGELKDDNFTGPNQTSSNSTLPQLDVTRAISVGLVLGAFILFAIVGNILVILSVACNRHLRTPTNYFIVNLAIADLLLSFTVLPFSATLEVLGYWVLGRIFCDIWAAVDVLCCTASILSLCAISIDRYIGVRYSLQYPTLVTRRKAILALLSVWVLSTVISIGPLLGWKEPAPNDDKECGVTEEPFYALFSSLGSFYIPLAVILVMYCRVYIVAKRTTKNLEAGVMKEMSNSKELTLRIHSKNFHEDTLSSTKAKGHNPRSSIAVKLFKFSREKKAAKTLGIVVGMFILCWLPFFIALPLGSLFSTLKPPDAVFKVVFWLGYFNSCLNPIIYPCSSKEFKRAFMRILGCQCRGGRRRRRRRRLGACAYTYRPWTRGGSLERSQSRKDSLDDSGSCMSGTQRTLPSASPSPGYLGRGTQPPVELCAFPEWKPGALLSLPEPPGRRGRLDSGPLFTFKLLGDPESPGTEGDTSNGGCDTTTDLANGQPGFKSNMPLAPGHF
# Sequence of Endothelin receptor type B (Homo sapiens) (P24530 whole entry): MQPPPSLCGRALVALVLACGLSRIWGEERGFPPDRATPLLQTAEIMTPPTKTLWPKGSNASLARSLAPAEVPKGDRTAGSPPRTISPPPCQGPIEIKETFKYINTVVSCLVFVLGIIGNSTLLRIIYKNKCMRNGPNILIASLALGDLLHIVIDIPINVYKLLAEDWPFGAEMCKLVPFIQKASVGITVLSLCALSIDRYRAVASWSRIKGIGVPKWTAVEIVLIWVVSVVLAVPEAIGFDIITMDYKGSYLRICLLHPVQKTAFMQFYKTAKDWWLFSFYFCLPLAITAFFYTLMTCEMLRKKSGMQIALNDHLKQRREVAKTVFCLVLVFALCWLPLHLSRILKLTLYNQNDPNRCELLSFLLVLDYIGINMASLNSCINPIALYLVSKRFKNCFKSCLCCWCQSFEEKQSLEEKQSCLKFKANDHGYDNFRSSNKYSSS
# Sequence of Metabotropic glutamate receptor 3 (Rattus norvegicus) (P31422 23-879 limits assumed): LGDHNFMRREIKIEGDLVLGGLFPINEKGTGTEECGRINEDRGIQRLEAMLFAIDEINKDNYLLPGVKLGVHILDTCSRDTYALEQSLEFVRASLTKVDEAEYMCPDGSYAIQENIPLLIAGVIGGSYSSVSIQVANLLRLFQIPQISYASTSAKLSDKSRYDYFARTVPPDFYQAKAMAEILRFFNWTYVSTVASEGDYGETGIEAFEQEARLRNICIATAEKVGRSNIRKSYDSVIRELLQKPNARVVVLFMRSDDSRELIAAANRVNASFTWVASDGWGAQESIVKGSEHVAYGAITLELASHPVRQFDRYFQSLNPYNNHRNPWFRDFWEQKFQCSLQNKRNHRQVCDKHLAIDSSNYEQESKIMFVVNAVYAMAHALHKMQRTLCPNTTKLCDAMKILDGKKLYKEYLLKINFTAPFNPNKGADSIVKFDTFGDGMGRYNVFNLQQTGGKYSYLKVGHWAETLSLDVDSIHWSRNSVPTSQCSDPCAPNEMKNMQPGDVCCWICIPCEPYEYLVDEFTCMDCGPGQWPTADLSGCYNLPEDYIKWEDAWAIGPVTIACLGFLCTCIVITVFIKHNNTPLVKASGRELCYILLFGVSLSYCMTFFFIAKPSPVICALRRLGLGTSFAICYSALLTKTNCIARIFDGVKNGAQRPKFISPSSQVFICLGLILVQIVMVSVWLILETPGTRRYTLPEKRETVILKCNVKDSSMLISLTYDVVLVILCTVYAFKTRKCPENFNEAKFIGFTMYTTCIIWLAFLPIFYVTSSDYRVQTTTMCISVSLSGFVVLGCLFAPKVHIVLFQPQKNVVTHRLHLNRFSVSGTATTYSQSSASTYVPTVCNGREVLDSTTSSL
# Sequence of Metabotropic glutamate receptor 1 (Rattus norvegicus) (P23385 19-1199 limits assumed): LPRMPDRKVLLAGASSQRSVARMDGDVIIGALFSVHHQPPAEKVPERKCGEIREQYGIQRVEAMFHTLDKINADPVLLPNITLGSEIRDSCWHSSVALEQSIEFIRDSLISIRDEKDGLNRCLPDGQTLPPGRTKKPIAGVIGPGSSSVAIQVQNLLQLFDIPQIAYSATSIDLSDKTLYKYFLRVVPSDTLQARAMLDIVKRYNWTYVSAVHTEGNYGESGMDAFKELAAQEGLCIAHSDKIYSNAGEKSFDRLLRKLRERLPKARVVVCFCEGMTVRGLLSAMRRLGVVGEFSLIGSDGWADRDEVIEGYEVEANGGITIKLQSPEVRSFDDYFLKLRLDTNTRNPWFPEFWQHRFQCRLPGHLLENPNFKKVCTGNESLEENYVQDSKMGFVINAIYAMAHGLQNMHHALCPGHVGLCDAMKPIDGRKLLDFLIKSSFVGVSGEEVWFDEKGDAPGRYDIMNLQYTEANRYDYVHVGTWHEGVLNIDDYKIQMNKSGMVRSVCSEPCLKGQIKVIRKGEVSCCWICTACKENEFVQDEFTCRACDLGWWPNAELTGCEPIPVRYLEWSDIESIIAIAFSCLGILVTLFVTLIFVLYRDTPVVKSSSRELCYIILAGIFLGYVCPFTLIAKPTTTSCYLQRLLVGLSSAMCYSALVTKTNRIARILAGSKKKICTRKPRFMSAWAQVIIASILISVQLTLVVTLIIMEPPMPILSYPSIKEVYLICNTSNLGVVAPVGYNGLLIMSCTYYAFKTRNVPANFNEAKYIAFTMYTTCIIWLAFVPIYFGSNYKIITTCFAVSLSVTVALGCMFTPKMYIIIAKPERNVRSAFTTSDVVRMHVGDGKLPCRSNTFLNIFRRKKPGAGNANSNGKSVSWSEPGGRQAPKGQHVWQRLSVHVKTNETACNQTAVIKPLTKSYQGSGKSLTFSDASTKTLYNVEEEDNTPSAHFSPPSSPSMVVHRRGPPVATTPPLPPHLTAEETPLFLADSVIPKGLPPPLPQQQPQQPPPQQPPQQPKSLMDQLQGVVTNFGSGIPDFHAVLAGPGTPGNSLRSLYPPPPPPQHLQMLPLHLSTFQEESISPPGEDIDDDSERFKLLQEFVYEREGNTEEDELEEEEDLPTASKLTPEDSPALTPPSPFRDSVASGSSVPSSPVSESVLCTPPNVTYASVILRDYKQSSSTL
compound,measurement,setting,value
Cc1csc(NC(=O)c2cc(F)cc(Oc3cncnc3)c2)n1,Activity,[1],inactive
same,inhibition,[2],> 35%
same,inhibition,[3],> 35%
same,inhibition,Rattus norvegicus [4],> 35%
same,inhibition,Rattus norvegicus [5],> 35%
same,inhibition,[6],> 35%
same,inhibition,[7],> 35%
same,Activity,[8],inactive
same,inhibition,[9],> 35%
same,inhibition,CHO-K1,> 35%
same,inhibition,[10],> 35%
same,Cmax,Plasma,1450 ng/mL
same,Kp,[11],0.99
same,inhibition,Rattus norvegicus [12],> 35%
same,inhibition,[13],> 35%
same,inhibition,[14],> 35%
same,inhibition,[15],> 35%
same,inhibition,[16],> 35%
